Screening results deposited in PubChem BioAssay by Broad Institute.
KDM4C inh = inhibitors of human demethylase GASC-1 KDM4C. AID 720574. actives 0.15% (n = 96,000). Q9H3R0. inhibition, % at 12.5 µM. GST-KDM4C 2-372, H3K9me3 peptide, LANCE TR-FRET;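 active = mean replicate inhibition above about 25%, with at least 55% of replicates also reaching it, limit read from the data, passing the limit was not always enough; inconclusive = only one of those two conditions met; inactive = neither condition met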
Target sequence (Q9H3R0 2-372 limits assumed): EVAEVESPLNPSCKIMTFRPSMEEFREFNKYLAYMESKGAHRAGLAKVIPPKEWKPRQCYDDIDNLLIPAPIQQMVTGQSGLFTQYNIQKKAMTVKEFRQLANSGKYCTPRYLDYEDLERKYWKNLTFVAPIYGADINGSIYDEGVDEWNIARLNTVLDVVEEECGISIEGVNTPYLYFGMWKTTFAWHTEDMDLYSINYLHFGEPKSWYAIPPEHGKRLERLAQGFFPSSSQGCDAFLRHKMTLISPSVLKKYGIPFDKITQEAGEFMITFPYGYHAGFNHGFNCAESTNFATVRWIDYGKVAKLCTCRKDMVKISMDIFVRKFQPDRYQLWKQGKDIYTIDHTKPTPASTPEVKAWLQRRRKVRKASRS
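Material: GST-tagged GASC-1 (JMJD2C) catalytic fragment, aa 2-372. Input: enzyme final amount 10 nM. Medium: HEPES buffer, pH 7.5, plus ascorbate. Reagent: H3K9me3 peptide substrate, Fe(II), 2-oxoglutarate. Doses: single dose. Times: reaction 30 min RT, detection step 1 h RT. Measured by: LANCE TR-FRET. Evaluation: Fall in 671/618 emission ratio as inhibition.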
T cruzi growth-1 = inhibitors of T. cruzi proliferation; T. cruzi beta-gal in NIH3T3, GalScreen luminescence, 90 h; inhibition, % at 8.34 µM; actives 5.9% (n = 77,000);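 active = mean inhibition above about 93%, with at least 55% of replicates each passing it, limit read from the data, passing the limit was not always enough; inconclusive = only one of those two conditions holds; inactive = neither condition holds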
IDH1 R132H inh = blocks human IDH1 R132H reductase activity; O75874; diaphorase/resazurin fluorescence, 60 min; inhibition, % at 10 µM; actives 0.18% (n = 70,000); AID 624101; in the data active = inhibition above about 34%; inconclusive = no clear call, values can overlap the other calls; inactive = below about 11%;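 note: 0% = DMSO and 100% = no enzyme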
T cruzi growth-2 = blocks T. cruzi growth in NIH3T3 host cells; shares compounds with T cruzi growth-1; T. cruzi beta-gal in NIH3T3, GalScreen luminescence, 90 h; actives 72% (n = 5,600); inhibition, % at 8.35 µM;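 active = mean replicate inhibition above about 95% and at least 55% of replicates individually reaching it, limit read from the data; inconclusive = only one of the two criteria is met; inactive = neither criterion is met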
T cruzi growth-3 = blocks T. cruzi growth in NIH3T3 host cells; shares compounds with T cruzi growth-1; T. cruzi beta-gal in NIH3T3, GalScreen luminescence, 90 h; inhibition, % at 2.09 µM; actives 21% (n = 5,600); AID 651740;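 active = mean inhibition above about 95%, with at least 55% of replicates also reaching it, limit read from the data; inconclusive = meets just one of the two conditions; inactive = meets neither condition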;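 note: plate controls were neutral control median for no effect and positive control median for full effect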
NIH3T3 tox = NIH/3T3 (mouse) viability loss | NIH/3T3 viability, CellTiter-Glo ATP luminescence, 90 h | AID 651742 | actives 14% (n = 5,600) | cytotoxicity (signal decrease), % at 8.35 µM | shares compounds with T cruzi growth-1;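 active = mean signal decrease across replicates above about 35% based on untreated-well scatter, with enough replicates individually passing, limit read from the data; inconclusive = no rule stated though some were filed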;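 note: 0% = median of neutral control wells and 100% = median of positive control wells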
3T3 cytotox 2 = NIH/3T3 (mouse) viability loss. shares compounds with T cruzi growth-1. NIH/3T3 viability, CellTiter-Glo ATP luminescence, 90 h. inhibition, % at 24.9 µM. actives 56% (n = 5,600);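 active = mean loss of cell viability signal at or above a set limit, and enough replicates individually reaching it; inconclusive = meets only the mean limit or only the replicate share; inactive = meets neither condition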;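 note: 0% = median of neutral control wells and 100% = median of positive control wells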
The depositor's hits bear a star; ? = inconclusive; nt = not tested or not shown. Many of the other results were omitted from the sample, so hits are more common in it than they were.

SMILES	KDM4C inh	T cruzi growth-1	IDH1 R132H inh	T cruzi growth-2	T cruzi growth-3	NIH3T3 tox	3T3 cytotox 2
CCCN(C)C[C@H]1Oc2cc(C#Cc3ccc(F)cc3)ccc2S(=O)(=O)N([C@@H](C)CO)C[C@H]1C	-2	17	-1	nt	nt	nt	nt
CSc1ccccc1NC(=O)CN(c1cccc(F)c1)S(C)(=O)=O	nt	nt	-1	nt	nt	nt	nt
N#C[C@@H]1[C@@H](c2ccc(C3=CCCC3)cc2)[C@H](CO)N1C(=O)C1CCC1	4	77	nt	nt	nt	nt	nt
C[C@H](O)C#Cc1ccc([C@H]2[C@H]3CN(C(=O)c4cccc(F)c4)CCCCN3[C@H]2CO)cc1	0	102*	nt	?	23	11	28*
C[C@H](CO)N1C[C@H](C)[C@H](CN(C)C(=O)Nc2ccc(F)cc2)Oc2cc(/C=C/c3ccccc3)ccc2S1(=O)=O	nt	122*	-1	99*	105*	12	36*
C[C@H](CO)N1C[C@H](C)[C@@H](CN(C)Cc2cccnc2)Oc2cc(/C=C/c3ccccc3)ccc2S1(=O)=O	9	nt	nt	nt	nt	nt	nt
C[C@H]1CN([C@@H](C)CO)C(=O)c2cc(NC(=O)Cc3ccccc3)ccc2O[C@@H]1CN(C)Cc1ccc(Cl)c(Cl)c1	0	106	4	nt	nt	nt	nt
COc1ccc(C#Cc2ccc3c(c2)O[C@H](CN(C)S(=O)(=O)c2ccccc2F)[C@H](C)CN([C@H](C)CO)S3(=O)=O)cc1	-2	124*	0	109*	107*	-9	33*
C[C@@H]1CCCCO[C@H](CN(C)S(=O)(=O)c2ccc(F)cc2)[C@@H](C)CN([C@@H](C)CO)C(=O)c2cc(NC(=O)Nc3ccc4c(c3)OCO4)ccc2O1	0	35	nt	nt	nt	nt	nt
O=C(CSc1nc2ccccc2c(=O)n1Cc1ccco1)c1ccc(Br)cc1	nt	nt	0	nt	nt	nt	nt
NC(=O)CCCc1c[nH]c2ccccc12	nt	nt	0	nt	nt	nt	nt
C[C@@H]1CN([C@H](C)CO)C(=O)c2cc(NS(=O)(=O)c3ccc(Cl)cc3)ccc2O[C@@H](C)CCCCO[C@H]1CN(C)S(=O)(=O)c1ccc(Cl)cc1	-2	66	nt	nt	nt	nt	nt
COCC#Cc1ccc2c(c1)O[C@H](CN(C)Cc1ccncc1)[C@@H](C)CN([C@@H](C)CO)S2(=O)=O	1	54	-2	nt	nt	nt	nt
C[C@H]1CCCCO[C@@H](CN(C)Cc2ccc(C(F)(F)F)cc2)[C@@H](C)CN([C@@H](C)CO)C(=O)c2cc(NC(=O)C3CCCCC3)ccc2O1	-1	?	nt	98*	95	23	26*
C[C@@H]1CCCCO[C@H](CN(C)Cc2ccc(C(F)(F)F)cc2)[C@H](C)CN([C@@H](C)CO)C(=O)c2cc(NS(=O)(=O)c3cccs3)ccc2O1	-2	113*	1	97*	104*	18	103*
C[C@@H]1CCCCO[C@H](CN(C)Cc2ccc(C(F)(F)F)cc2)[C@@H](C)CN([C@@H](C)CO)C(=O)c2cc(NS(=O)(=O)c3ccc(Cl)cc3)ccc2O1	1	90	nt	nt	nt	nt	nt
Cc1ccc(CSc2nc(C)c(Oc3cccc(C(F)(F)F)c3)c(=O)n2C)cc1	nt	nt	1	nt	nt	nt	nt
O=C(c1ccccn1)N1CC[C@@H]2[C@@H](CO)Nc3ccc(-c4ccccc4)cc3[C@@H]21	0	105*	nt	101*	86	-18	-14
C[C@H](CO)N1C[C@H](C)[C@H](CN(C)Cc2cccnc2)Oc2ncc(C#Cc3ccccn3)cc2C1=O	0	6	-1	nt	nt	nt	nt
Cc1ccc(NC(=O)CC2NC3CCCCC3NC2=O)cc1C (stereo not given)	nt	nt	0	nt	nt	nt	nt
C[C@H]1CN([C@@H](C)CO)C(=O)c2cccc(NC(=O)CCCCCC(=O)Nc3ccccc3N)c2O[C@@H]1CN(C)S(=O)(=O)c1ccc(Cl)cc1	-3	106*	1	105*	69	31	21
C[C@H](CO)N1C[C@H](C)[C@H](CN(C)Cc2ccc(Cl)c(Cl)c2)Oc2ccc(NC(=O)CCCCCC(=O)Nc3ccccc3N)cc2C1=O	-3	97*	nt	103*	102*	11	32*
C[C@H]1CN([C@@H](C)CO)C(=O)Cc2cc(NC(=O)c3ccncc3)ccc2O[C@@H]1CN(C)Cc1ccc(-c2ccccc2)cc1	0	81	1	nt	nt	nt	nt
Cc1nnc(SCC(=O)Nc2ccc(F)c(F)c2F)s1	nt	nt	0	nt	nt	nt	nt
COc1ccc(Cl)cc1NC(=O)CSc1nc(N)cc(=O)[nH]1	nt	nt	1	nt	nt	nt	nt
SMILES	KDM4C inh	T cruzi growth-1	IDH1 R132H inh	T cruzi growth-2	T cruzi growth-3	NIH3T3 tox	3T3 cytotox 2
O=C(CN(c1ccc(F)cc1)S(=O)(=O)c1ccc2c(c1)OCCO2)N1CCc2ccccc2C1	nt	nt	4	nt	nt	nt	nt
C[C@@H]1CN([C@@H](C)CO)S(=O)(=O)c2ccc(C#CC3CC3)cc2O[C@H]1CN(C)C(=O)C1CCCCC1	-2	?	nt	105*	81	38*	29*
COc1ccc(CN(C)C[C@H]2OCCCC[C@@H](C)Oc3ccc(NC(=O)Nc4ccc5c(c4)OCO5)cc3C(=O)N([C@H](C)CO)C[C@@H]2C)cc1	2	83	1	nt	nt	nt	nt
C[C@@H]1CCCCO[C@H](CN(C)Cc2ccc(C(F)(F)F)cc2)[C@@H](C)CN([C@@H](C)CO)C(=O)c2cc(NC(=O)Nc3ccc(C(F)(F)F)cc3)ccc2O1	0	83	nt	nt	nt	nt	nt
C[C@H](CO)N1C[C@H](C)[C@@H](CN(C)Cc2ccccc2)Oc2ccc(NC(=O)c3ccncc3)cc2CC1=O	0	68	3	nt	nt	nt	nt
CC(C)CC#Cc1ccc2c(c1)O[C@@H](CN(C)C(=O)NC1CCCC1)[C@H](C)CN([C@H](C)CO)S2(=O)=O	7	123*	0	109*	73	7	94*
C[C@@H]1CN([C@H](C)CO)C(=O)c2cc(NC(=O)Cc3ccccc3)ccc2O[C@@H](C)CCCCO[C@H]1CN(C)C(=O)Nc1ccc2c(c1)OCO2	0	53	4	nt	nt	nt	nt
C[C@@H]1CCCCO[C@H](CN(C)S(=O)(=O)c2ccc(F)cc2)[C@H](C)CN([C@@H](C)CO)C(=O)c2cc(NC(=O)Nc3ccc(F)cc3)ccc2O1	-1	?	nt	100*	93	-7	-11
O=C(CN1CCOCC1)N1CCCCN2[C@H](CO)[C@H](c3ccc(-c4ccccc4)cc3)[C@H]2C1	3	70	nt	nt	nt	nt	nt
C[C@H]1CCCCO[C@H](CN(C)Cc2ccc3c(c2)OCO3)[C@@H](C)CN([C@@H](C)CO)C(=O)c2cc(NC(=O)Nc3ccc(F)cc3)ccc2O1	0	109*	2	102*	99*	28	104*
Cc1noc(C)c1S(=O)(=O)N(C)C[C@H]1OCCCC[C@@H](C)Oc2ccc(NC(=O)Nc3cccc4ccccc34)cc2C(=O)N([C@H](C)CO)C[C@@H]1C	-6	77	-2	nt	nt	nt	nt
